Laboratory results published in ChEMBL document CHEMBL1123157, “Thromboxane synthetase inhibitors and antihypertensive agents. 1. N-[(1H-imidazol-1-yl)alkyl]aryl amides and N-[(1H-1,2,4-triazol-1-yl)alkyl]aryl amides” (J Med Chem, 1986).
Active and inactive are the calls of the source.

Assays:
[1] = molecular target: T1, Thromboxane-A synthase (Rattus norvegicus) (UniProt P49430); test: Inhibitory activity for thromboxane synthetase determined by TXB2 levels in platelets from spontaneously hypertensive rats.; design: concentration or dose not given beside the values; settings: concentration not given here
T1 sequence (whole entry): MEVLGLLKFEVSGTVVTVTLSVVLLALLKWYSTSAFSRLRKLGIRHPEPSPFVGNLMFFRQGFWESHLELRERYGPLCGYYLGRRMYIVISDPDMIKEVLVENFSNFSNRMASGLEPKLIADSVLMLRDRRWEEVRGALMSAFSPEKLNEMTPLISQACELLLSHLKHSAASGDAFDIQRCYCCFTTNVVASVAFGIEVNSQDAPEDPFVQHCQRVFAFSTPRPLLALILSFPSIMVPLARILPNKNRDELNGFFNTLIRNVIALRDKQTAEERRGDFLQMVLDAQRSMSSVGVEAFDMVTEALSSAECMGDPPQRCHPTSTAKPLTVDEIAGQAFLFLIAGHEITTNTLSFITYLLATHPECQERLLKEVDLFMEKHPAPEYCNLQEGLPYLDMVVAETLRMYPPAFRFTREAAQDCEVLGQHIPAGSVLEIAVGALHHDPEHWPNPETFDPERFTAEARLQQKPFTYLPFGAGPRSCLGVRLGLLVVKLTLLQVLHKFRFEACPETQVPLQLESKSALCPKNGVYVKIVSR
Outline: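 Washed SHR platelets in oxygenated Krebs phosphate buffer, pH 7.4, 4.5-6.0 × 10^4/μL, incubated with vehicle or drug for 10 min at 37 °C. Stopped with ice and citric acid. Supernatant TXB2 measured by RIA; TXB2 in boiled controls subtracted; % inhibition calculated. IC50 read graphically from % inhibition vs log concentration; single-point screen at 10^-4 M.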

Rattus norvegicus = test: Antihypertensive activity in spontaneously hypertensive rats tested at 100 mg/kg po/day for 2 days; assay type: functional, organism-based; design: dose 100 mg/kg
Outline: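 Male 16-week-old Okamoto SHR (mean arterial pressure about 170 mmHg), 1-3 rats per compound. Given by gavage in 2% preboiled starch (50 mg/mL), 100 mg/kg or less, with 0.9% NaCl load (25 mL/kg). Second dose without saline 24 h later. Mean arterial pressure measured 28 h after first dose. Active if ≤116 mmHg in one rat or mean ≤122 mmHg in two.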

SMILES	inhibition [1] [%]	Activity (Rattus norvegicus)
O=C(NCCCCCCCCn1ccnc1)c1ccc(Br)cc1	100	
CC(=O)Nc1ccc(C(=O)NCCCn2ccnc2)cc1	99	inactive
O=C(NCCCn1cncn1)c1ccc(F)cc1	67	inactive
Cc1cn(CCCNC(=O)c2ccc(I)cc2)cn1	99	inactive
CC(=O)c1ccc(C(=O)NCCCn2ccnc2)cc1	90	inactive
O=C(NCCCn1cncn1)c1cccc(F)c1	82	inactive
O=C(NCCCCn1ccnc1)c1ccc(Cl)c(Cl)c1	100	inactive
Cc1nccn1CCCNC(=O)c1ccc(Br)cc1	66	inactive
CC(CCNC(=O)c1cccc(Cl)c1)n1ccnc1 (centres undefined)	93	inactive
N#Cc1ccc(C(=O)NCCCn2ccnc2)cc1	91	inactive
O=C(NCCCCn1cncn1)c1cccc(Cl)c1	87	inactive
CC(CCNC(=O)c1ccc(Cl)cc1)n1ccnc1 (centres undefined)	96	inactive
O=C(NCCCn1ccnc1)C1CC1c1ccccc1 (centres undefined)	100	inactive
O=C(CCc1ccccc1)NCCCn1ccnc1	64	inactive
CNc1ccccc1C(=O)NCCCn1ccnc1	57	inactive
O=C(NCCCn1cncn1)c1ccc(C(=O)c2ccccc2)cc1	65	inactive
O=C(COc1ccccc1)NCCCn1ccnc1	86	inactive
O=C(NCCn1cncn1)c1ccc(Br)cc1	0	inactive
O=C(NCCCn1cncn1)c1cccc(Cl)c1	86	inactive

SMILES	inhibition [1] [%]	Activity (Rattus norvegicus)
CCCCOc1ccc(C(=O)NCCCn2cncn2)cc1	71	inactive
O=C(NCCCCCn1cncn1)c1ccc(Br)cc1	81	inactive
O=C(NCCCn1cncn1)c1ccccc1-c1ccccc1	65	inactive
CN(C)c1ccc(C(=O)NCCCn2ccnc2)cc1	93	inactive
O=C(NC/C=C/Cn1ccnc1)c1ccc(C(F)(F)F)cc1 (stereo in doubt; 54)	95	inactive
O=C(NCCn1ccnc1)c1ccc(Cl)c(Cl)c1	59	inactive
O=C(NCCCCn1cncn1)c1ccccc1-c1ccccc1	89	inactive
CC(CNC(=O)c1ccc(Cl)cc1)Cn1ccnc1 (centres undefined)	100	inactive
COc1cc(C(=O)NCCCn2ccnc2)cc(OC)c1OC	100	inactive
O=C(NCCCCn1cncn1)c1ccc(Cl)cc1	52	inactive
O=C(NCCCn1cncn1)c1ccc(Br)cc1	40	inactive
O=C(NCCCCn1cncn1)c1ccc(C(F)(F)F)cc1	38	inactive
O=C(NC/C=C/Cn1ccnc1)c1ccc(Cl)cc1 (stereo in doubt; 51)	100	inactive
O=C(NCCCn1ccnc1)c1ccc(-c2ccccc2)cc1	100	inactive
O=C(NCCCn1cncn1)c1cccc([N+](=O)[O-])c1	72	inactive
O=C(Cc1cccc(Cl)c1)NCCCn1cncn1	0	inactive
O=C(NCCCn1ccnc1)c1ccccc1Br	50	inactive
O=C(NCCCn1cncn1)c1ccc(Cl)cc1	16	inactive
O=C(O)c1ccc(OCCn2ccnc2)cc1	98	
